# Source: ChEMBL document CHEMBL5252669, “Semisynthetic blasticidin S ester derivatives show enhanced antibiotic activity” (RSC Med Chem, 2023)
# Calls of active or inactive are those of the source. The calls are words filed in the database; no cut-off is given here.
# How the values were obtained:
# [1] = Selectivity index, ratio of CC50 for human MRC5 cells to IC50 for Acinetobacter baumannii ATCC 17978; assay type: toxicity; conditions: read-out: Ratio CC50/IC50
# [2] = Selectivity index, ratio of CC50 for human MRC5 cells to IC50 for Staphylococcus aureus; assay type: toxicity; conditions: read-out: Ratio CC50/IC50
# Candida albicans [3] = assay: Antifungal activity against Candida albicans incubated for 16 hrs by broth microdilution method; assay type: functional
# Enterococcus [4] = assay: Antibacterial activity against vancomycin-resistant Enterococcus incubated for 20 hrs by broth microdilution method
# Staphylococcus aureus [5] = assay: Antibacterial activity against methicillin resistant Staphylococcus aureus assessed as zone of inhibition incubated for 18 hrs by spot on lawn assay; assay type: functional, organism-based
# Method in brief: (§1)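 Spot-on-lawn assay. Plates of 1.5% agar in LB were overlaid with 0.7% LB agar seeded with overnight culture at 0.01 OD600. Aqueous 5 mg mL−1 solutions were spotted at 35, 25, 10 and 5 μg, with a 1:1 water/methanol vehicle spot. After 18 h at 37 °C, inhibition zone diameters were measured with a ruler.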
# [6] = Cytotoxicity against human MRC5 cells incubated for 24 hrs by MTS assay; assay type: toxicity, cell-based
# Method in brief: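 MRC-5 lung fibroblasts seeded 5000 per well; medium replaced with compound 16–192 μg mL−1 or matching 1:1 methanol:water vehicle; 24 h, then MTS 3–4 h; absorbance 490 nm; viability relative to untreated cells, normalized to vehicle; CC50 from two independent assays in duplicate, mean ± SD.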
# [7] = Selectivity index, ratio of CC50 for human MRC5 cells to IC50 for MexAB-OprM deleted Pseudomonas aeruginosa; assay type: toxicity; conditions: read-out: Ratio CC50/IC50
# Candida albicans [8] = assay: Antifungal activity against Candida albicans assessed as zone of inhibition incubated for 18 hrs by spot on lawn assay; assay type: functional, organism-based
# Method in brief: (§2)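 Overnight LB cultures diluted to OD600 0.01 in 0.7% LB top agar, overlaid on 1.5% LB agar; 5 mg mL−1 aqueous compound spotted at 35, 25, 10 and 5 μg with 1:1 water/methanol vehicle spot; 37 °C, 18 h; inhibition zone diameter measured by ruler.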
# Klebsiella pneumoniae = assay: Antibacterial activity against Klebsiella pneumoniae ATCC 29665 incubated for 16 hrs by broth microdilution method; assay type: functional, organism-based; conditions: for IC50: ATCC 29665, 16 h; for MIC: ATCC 29665, time 16 hrs
# [9] = Selectivity index, ratio of CC50 for human MRC5 cells to IC50 for methicillin resistant Staphylococcus aureus; assay type: toxicity; conditions: read-out: Ratio CC50/IC50
# Pseudomonas aeruginosa = assay: Antibacterial activity against MexAB-OprM deleted Pseudomonas aeruginosa incubated for 16 hrs by broth microdilution method; assay type: functional, organism-based; conditions: for IC50: 16 h; for MIC: time 16 hrs
# Staphylococcus aureus [10] = assay: Antibacterial activity against Staphylococcus aureus assessed as zone of inhibition incubated for 18 hrs by spot on lawn assay; assay type: functional, organism-based; method in brief: as §2
# [11] = Selectivity index, ratio of CC50 for human MRC5 cells to IC50 for Enterococcus faecalis ATCC 29212; assay type: toxicity; conditions: read-out: Ratio CC50/IC50
# Staphylococcus aureus [12] = assay: Antibacterial activity against wild type Staphylococcus aureus 8810 incubated for 16 hrs by broth microdilution method; assay type: functional, organism-based; conditions: for IC50: Staphylococcus aureus, 8810, 16 h; for MIC: Staphylococcus aureus, 8810, time 16 hrs
# Method in brief: (§3)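 Cation-adjusted Mueller-Hinton broth microdilution. Overnight cultures from single colonies were diluted to OD600 0.004. Final compound range was 256–2 μg mL−1 in 1:1 methanol/water vehicle, with doxycycline and vehicle controls. Plates were incubated 16 h at 37 °C. OD600 was normalized to controls, and MIC was the lowest concentration inhibiting >90% growth. Two biological replicates in duplicate; reported as a range.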
# Enterococcus faecalis [13] = assay: Antibacterial activity against Enterococcus faecalis ATCC 29212 assessed as zone of inhibition incubated for 18 hrs by spot on lawn assay; assay type: functional, organism-based; method in brief: as §2
# Staphylococcus aureus [14] = assay: Antibacterial activity against NorA deleted Staphylococcus aureus incubated for 16 hrs by broth microdilution method; assay type: functional, organism-based; conditions: for IC50: 16 h; for MIC: time 16 hrs; method in brief: as §3
# Staphylococcus aureus [15] = assay: Antibacterial activity against methicillin resistant Staphylococcus aureus ATCC 43300 incubated for 16 hrs by broth microdilution method; assay type: functional, organism-based; conditions: for IC50: ATCC 43300, 16 h; for MIC: ATCC 43300, time 16 hrs; method in brief: as §3
# Enterococcus faecalis [16] = assay: Antibacterial activity against Enterococcus faecalis ATCC 29212 incubated for 20 hrs by broth microdilution method; conditions: ATCC 29212, 20 h
# [17] = Selectivity index, ratio of CC50 for human MRC5 cells to IC50 for NorA deleted Staphylococcus aureus; assay type: toxicity; conditions: read-out: Ratio CC50/IC50
# [18] = Selectivity index, ratio of CC50 for human MRC5 cells to IC50 for vancomycin-resistant Enterococcus; assay type: toxicity; conditions: read-out: Ratio CC50/IC50
# Saccharomyces cerevisiae = assay: Antifungal activity against Saccharomyces cerevisiae incubated for 16 hrs by broth microdilution method; assay type: functional
# [19] = Selectivity index, ratio of CC50 for human MRC5 cells to IC50 for Klebsiella pneumoniae ATCC 29665; assay type: toxicity; conditions: read-out: Ratio CC50/IC50
# Enterococcus [20] = assay: Antibacterial activity against vancomycin-resistant Enterococcus assessed as zone of inhibition incubated for 18 hrs by spot on lawn assay; assay type: functional, organism-based; method in brief: as §1
# Staphylococcus aureus [21] = assay: Antibacterial activity against NorA deleted Staphylococcus aureus assessed as zone of inhibition incubated for 18 hrs by spot on lawn assay; assay type: functional, organism-based; method in brief: as §2
# Acinetobacter baumannii [22] = assay: Antibacterial activity against Acinetobacter baumannii ATCC 17978 incubated for 16 hrs by broth microdilution method; assay type: functional, organism-based; conditions: for IC50: ATCC 17978, 16 h; for MIC: ATCC 17978, time 16 hrs
# Escherichia coli = assay: Potency index, ratio of blasticidin-S MIC to test compound MIC for Escherichia coli; assay type: functional
# Acinetobacter baumannii [23] = assay: Potency index, ratio of blasticidin-S MIC to test compound MIC for Acinetobacter baumannii; assay type: functional
# Staphylococcus aureus [24] = assay: Potency index, ratio of blasticidin-S MIC to test compound MIC for Staphylococcus aureus; assay type: functional
Compound,selectivity ratio [1],selectivity ratio [2],MIC (Candida albicans [3]),IC50 (Enterococcus [4]),MIC (Enterococcus [4]),CC50 at 24 h [6],selectivity ratio [7],IC50 (Klebsiella pneumoniae),MIC (Klebsiella pneumoniae),selectivity ratio [9],IC50 (Pseudomonas aeruginosa),MIC (Pseudomonas aeruginosa),selectivity ratio [11],IC50 (Staphylococcus aureus [12]),MIC (Staphylococcus aureus [12]),IC50 (Staphylococcus aureus [14]),MIC (Staphylococcus aureus [14]),IC50 (Staphylococcus aureus [15]),MIC (Staphylococcus aureus [15]),IC50 (Enterococcus faecalis [16]),other results
CCOC(=O)[C@H]1O[C@@H](n2ccc(N)nc2=O)C=C[C@@H]1NC(=O)C[C@@H](N)CCN(C)C(=N)N.Cl.Cl.Cl,0.3,0.8,> 256 µg/mL,34.4 µg/mL,64 µg/mL,8.9 µg/mL,0.1,73.9 µg/mL,> 128 µg/mL,0.5,67 µg/mL,> 128 µg/mL,0.9,11.6 µg/mL,32 µg/mL,20 µg/mL,32 µg/mL,17 µg/mL,32 µg/mL,9.9 µg/mL,Activity (Staphylococcus aureus [5]): Active; Activity (Candida albicans [8]): inactive; Activity (Staphylococcus aureus [10]): Active; Activity (Enterococcus faecalis [13]): Active; MIC (Enterococcus faecalis [16]): 16 µg/mL; selectivity ratio [17]: 0.4; selectivity ratio [18]: 0.3; MIC (Saccharomyces cerevisiae): 32 µg/mL; selectivity ratio [19]: 0.1; Activity (Enterococcus [20]): Active; Activity (Staphylococcus aureus [21]): Active; IC50 (Acinetobacter baumannii [22]): 30.4 µg/mL; MIC (Acinetobacter baumannii [22]): 64 µg/mL
CN(CC[C@H](N)CC(=O)N[C@H]1C=C[C@H](n2ccc(N)nc2=O)O[C@@H]1C(N)=O)C(=N)N.Cl.Cl.Cl,3,0.6,256 µg/mL,69.6 µg/mL,128 µg/mL,9.4 µg/mL,0.5,9.3 µg/mL,16 µg/mL,0.6,19.7 µg/mL,64 µg/mL,0.7,15.2 µg/mL,32 µg/mL,41.6 µg/mL,64 µg/mL,15.4 µg/mL,32 µg/mL,12.9 µg/mL,PI (Escherichia coli): 8; MIC (Enterococcus faecalis [16]): 32 µg/mL; selectivity ratio [17]: 0.2; selectivity ratio [18]: 0.1; MIC (Saccharomyces cerevisiae): 64 µg/mL; selectivity ratio [19]: 1; PI (Acinetobacter baumannii [23]): 16; PI (Staphylococcus aureus [24]): 8; IC50 (Acinetobacter baumannii [22]): 3 µg/mL; MIC (Acinetobacter baumannii [22]): 8 µg/mL
CN(CC[C@H](N)CC(=O)N[C@H]1C=C[C@H](n2ccc(N)nc2=O)O[C@@H]1C(=O)OCCc1ccccc1)C(=N)N,0.2,1,> 128 µg/mL,13.8 µg/mL,32 µg/mL,18.5 µg/mL,0.2,57.1 µg/mL,> 128 µg/mL,1.2,76.9 µg/mL,> 128 µg/mL,2.7,18.1 µg/mL,64 µg/mL,27.3 µg/mL,64 µg/mL,16.1 µg/mL,32 µg/mL,6.9 µg/mL,Activity (Staphylococcus aureus [5]): Active; Activity (Candida albicans [8]): inactive; Activity (Staphylococcus aureus [10]): Active; Activity (Enterococcus faecalis [13]): Active; MIC (Enterococcus faecalis [16]): 8 µg/mL; selectivity ratio [17]: 0.7; selectivity ratio [18]: 1.4; MIC (Saccharomyces cerevisiae): 64 µg/mL; selectivity ratio [19]: 0.3; Activity (Enterococcus [20]): Active; Activity (Staphylococcus aureus [21]): Active; IC50 (Acinetobacter baumannii [22]): 113 µg/mL; MIC (Acinetobacter baumannii [22]): > 128 µg/mL
